Sampled rows, rich in hits. Any-hit rate of the full collection: about 4.2%.
CHOP UPR activ: activators of apoptotic CHOP UPR arm, primary screen, cell-based, CHO-CHOP luciferase reporter, luminescence, uHTS; UPR activation; percent of tunicamycin response over DMSO baseline; activation, % at 10 µM; 0.34% of 330,000 active; AID 449763, 2010;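 active = at 10 µM dose, activation of 40% or more, normalized to positive control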;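 note: 100% = tunicamycin at 10 µg/mL and 0% = DMSO alone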
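Dosing – one dose, 10 µM in 0.5% DMSO · System – CHO-CHOP cells, stable luciferase reporter of PERK-eIF2a-CHOP signalling · Input – 500 cells/well · Control set – tunicamycin 10 µg/mL final as positive, DMSO-only wells as negative · Timing – 6 h compound treatment, 37 °C · Measure – % activation vs tunicamycin · Technique – luminescence read with Steady-Glo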
Hep lipid drop: inhibitors of hepatocyte lipid droplet formation, primary screen, imaging, high-throughput imaging, BODIPY stain | inhibition, % at 6.5 µM | 0.4% of 240,000 active | AID 1656, 2009 | AML12 mouse hepatocytes, oleate lipid droplets;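 active = lipid droplet intensity inhibited by at least 50%, with more than 500 cells counted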
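Assay system: AML12 hepatocytes (mouse); Probe or stimulus: oleic acid at 100 µM to induce lipid droplet formation; Dosing: compound at 6.5 µM only; Schedule: compound with oleate, overnight; Detection: fluorescence imaging, 20x objective, two fields per well; Measure: % inhibition of lipid droplet signal.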
TMEM16A act: TMEM16A chloride channel activators or potentiators, primary screen, cell-based, HTS; Anoctamin-1 (Mus musculus), Q8BHY3; 0.3% of 340,000 active; AID 623877, 2012; B-score at 10 µM; HEK293 TMEM16A/YFP-H148Q/I152L, iodide quench fluorescence; stronger effect = lower value;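 active = fluorescence-ratio B-score plate-corrected deviation score at least 3 library SD below zero, with starting fluorescence score within 5 deviations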;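 note: channel opened by trigger with iodide after compound preincubation; score built on the fluorescence ratio of max minus min over baseline; more negative score means more quench and so TMEM16A activation or potentiation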
Target sequence (Q8BHY3 whole entry, looked up): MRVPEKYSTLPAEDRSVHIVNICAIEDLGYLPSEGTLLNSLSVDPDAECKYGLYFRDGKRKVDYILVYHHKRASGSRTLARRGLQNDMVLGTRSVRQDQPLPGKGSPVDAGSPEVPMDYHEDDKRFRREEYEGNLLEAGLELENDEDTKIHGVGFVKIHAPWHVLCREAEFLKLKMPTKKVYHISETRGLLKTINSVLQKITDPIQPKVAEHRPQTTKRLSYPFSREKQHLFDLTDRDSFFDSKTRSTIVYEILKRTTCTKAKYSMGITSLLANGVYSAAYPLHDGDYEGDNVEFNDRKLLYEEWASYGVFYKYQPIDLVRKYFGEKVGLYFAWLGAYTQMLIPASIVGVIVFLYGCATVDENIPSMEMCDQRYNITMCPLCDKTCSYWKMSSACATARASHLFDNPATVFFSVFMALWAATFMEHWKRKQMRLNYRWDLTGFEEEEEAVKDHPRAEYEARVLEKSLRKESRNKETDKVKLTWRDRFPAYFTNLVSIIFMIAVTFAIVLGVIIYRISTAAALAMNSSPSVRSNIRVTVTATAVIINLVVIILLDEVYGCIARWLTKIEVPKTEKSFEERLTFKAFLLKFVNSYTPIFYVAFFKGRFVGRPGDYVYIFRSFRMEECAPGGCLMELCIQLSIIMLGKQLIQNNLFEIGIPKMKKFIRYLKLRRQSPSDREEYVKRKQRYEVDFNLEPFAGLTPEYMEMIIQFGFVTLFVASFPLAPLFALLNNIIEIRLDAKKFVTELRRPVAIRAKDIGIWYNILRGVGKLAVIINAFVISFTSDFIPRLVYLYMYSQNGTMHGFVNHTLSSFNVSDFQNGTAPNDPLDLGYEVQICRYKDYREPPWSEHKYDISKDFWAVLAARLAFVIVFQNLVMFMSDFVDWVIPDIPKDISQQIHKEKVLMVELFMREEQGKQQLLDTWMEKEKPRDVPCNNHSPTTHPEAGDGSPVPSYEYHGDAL
UPR XBP1 act: activators of adaptive XBP1 UPR arm, primary screen, cell-based, CHO-XBP1 luciferase reporter, luminescence, uHTS | activation, % at 20 µM | AID 463104, 2010 | 0.33% of 330,000 active | IRE1-XBP1 UPR activation; percent of tunicamycin response, DMSO as zero;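 active = versus positive control, 20 µM dose yields 30% or more activation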;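 note: 100% = tunicamycin at 10 µg/mL and 0% = DMSO only wells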
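Material – CHO cell line with stable XBP1 luciferase reporter · Buffer or medium – F12 plus 10% FBS · Compound – single point, 20 µM final compound, 1% DMSO · Schedule – 16-18 h cell attachment at 37 °C, then 6 h compound exposure · Signal – Steady-Glo luminescence read · Benchmarks – high control tunicamycin 10 µg/mL final, low control DMSO vehicle only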
CHOP inh: inhibitors of CHOP promoter induction, primary screen, cell-based, unfolded protein response, luciferase reporter; inhibition, % at 10 µM; CHO-K1 CHOP-promoter luciferase, tunicamycin-induced, 15-18 h; AID 2732, 2010; 3.8% of 220,000 active;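 active = compounds that reduced the stress-induced luciferase reporter signal by more than about 70% of percent inhibition, limit read from the data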;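 note: 0% = tunicamycin plus vehicle and 100% = wells without tunicamycin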
ANO1 block: TMEM16A chloride channel inhibitors, primary screen, cell-based, HTS | normalized B-score (activity score, 25-100; higher = stronger inhibition) at 10 µM | 1.2% of 310,000 active | AID 588511, 2011 | Anoctamin-1 (Mus musculus), Q8BHY3 | HEK293 TMEM16A/YFP iodide influx fluorescence, ionomycin;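 active = ratio plate-corrected score three or more library SD toward inhibition, starting fluorescence score within five deviations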;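 note: score derived from kinetic fluorescence span divided by baseline fluorescence per well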
CHOP inh conf: retest of CHOP induction inhibitors, confirmation, cell-based | inhibition, % at 10 µM | shares compounds with CHOP inh | 45% of 2,100 active | CHO-CHOP promoter luciferase reporter, tunicamycin-induced, luminescence;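 active = mean of three repeat readings of reporter signal inhibition above a set limit, cut at about 70% in these data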;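 note: 0% = tunicamycin plus vehicle and 100% = wells lacking tunicamycin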
The depositor's hits bear a star; i = inactive; / = not tested or not shown.

SMILES	CHOP UPR activ	Hep lipid drop	TMEM16A act	UPR XBP1 act	CHOP inh	ANO1 block	CHOP inh conf
Cc1cc(C)n2nc(C(=O)OCC(=O)N(C)C3CCS(=O)(=O)C3)nc2n1 (stereo not given)	0	/	i	-1	/	/	/
Cc1nc2ccc(NC(=O)c3cc([N+](=O)[O-])cc([N+](=O)[O-])c3Cl)cc2s1	/	-16	-5.7*	/	107*	i	6
Cc1c(/C(O)=C2/C(=O)C(=O)N(CCN3CCOCC3)C2c2ccccn2)cnn1-c1ccccc1 (stereo not given)	-8	8	i	-8	58	i	/
CN(c1ccccc1)c1ccc(/C=C/[N+](=O)[O-])cc1	/	-4	i	/	110*	i	-96
CCn1cc([N+](=O)[O-])c(C(=O)N2N=C(c3ccc(Cl)c(Cl)c3)CC2c2ccccc2O)n1 (stereo not given)	0	23	i	6	101*	i	78*
O=C(N/N=C/c1ccc2c(c1)OCO2)C1COc2ccccc2O1 (stereo not given)	2	/	i	-1	-18	i	/
Cn1c(C=O)c(-c2ccc3cc[nH]c3c2)c2ccccc21	2	/	i	-2	/	/	/
O=C(N=Nc1c(O)n(Cc2ccccc2)c2ccccc12)c1cc2ccccc2cc1O	/	-16	i	/	106*	i	95*
O=C(N/N=C/c1sc(N2CCOCC2)nc1-c1ccccc1)c1ccccc1Cl	1	/	i	-6	28	i	/
CCCOc1ccc(/C=N/Nc2ccc(C(=O)O)cc2)c(OCCC)c1	/	13	i	/	-11	/	/
Cc1ccc(C(=O)Nc2cccc(-c3nc4ncccc4o3)c2)cc1	1	2	i	-2	21	i	/
Cc1nnc2n(C3CCCCC3)c(=O)c3c4c(sc3n12)CCC4	/	/	/	/	-4	/	/
O=C(NCc1cccs1)c1ccncc1	-2	8	i	-2	10	i	/
Cc1cc(C)cc(Oc2ccccc2C=O)c1	-2	-8	i	14	99*	i	18
CCOc1cc(/C=N\NC(=O)Cc2ccccc2)ccc1OCC(=O)Nc1ccc(C)c(C)c1	32	-1	i	26	97*	i	127*
C/C(=N\Nc1ccccn1)c1ccc(S(=O)(=O)NCc2ccco2)cc1	1	3	i	2	41	i	/
CCCCCC1CC(CC(=O)Nc2ccc([N+](=O)[O-])cc2)C(=O)O1 (stereo not given)	0	-11	i	-4	101*	i	104*
Cc1nc2c(=O)n(C)c(=O)n(C)c2nc1Cl	/	-26	i	/	109*	i	118*
CCN(CC)CCNC(=O)c1cc(Br)c(N)cc1OC	2	/	i	-8	/	i	/
COc1ccc(NC(=O)CN2CCCC(C)C2)c([N+](=O)[O-])c1 (stereo not given)	3	14	i	2	101*	i	40
O=C(NCCc1nc2ccccc2[nH]1)/C(=C/c1ccc2c(c1)OCO2)NC(=O)c1ccccc1Cl	1	-1	i	-2	-20	i	/
N=c1n(Cc2ccccc2)c2ccccc2n1CC(O)COc1ccc(Cl)cc1Cl (stereo not given)	24	-43	i	3	109*	/	92*
CC(=O)NC(c1ccc(C(C)C)cc1)c1c(O)ccc2ccccc12 (stereo not given)	-1	/	i	-3	/	i	/
O=C(NC1CCCN(CCc2ccccc2)C1)C1CCCC1 (stereo not given)	-1	-3	i	-6	/	i	/
CC(=O)Oc1cccc(/C=c2\sc3nc(-c4ccco4)nn3c2=O)c1	4	0	i	0	107*	i	27
SMILES	CHOP UPR activ	Hep lipid drop	TMEM16A act	UPR XBP1 act	CHOP inh	ANO1 block	CHOP inh conf
Cc1ccc(Nc2nc(N)c([N+](=O)[O-])c(N3CCC(C)CC3)n2)cc1C	4	34	i	3	101*	i	102*
COC(=O)c1ccc(NC(=O)Nc2ccc(OC)c(OC)c2)cc1	10	-11	i	4	-23	i	/
CCC(C)(C)NC(=O)C(c1ccc(OC)cc1)N(C(=O)CCC(=O)Nc1cc(C)on1)c1ccccc1F (stereo not given)	2	-4	i	2	/	i	/
NC(=O)c1ccc(NC(=O)c2cc(S(=O)(=O)N3CCCCC3)ccc2N2CCOCC2)cc1	1	/	i	-1	/	/	/
O=C(Nc1ccc([N+](=O)[O-])cc1)Nc1nc(-c2ccc(Cl)s2)cs1	/	-2	i	/	107*	i	83*
CCc1ccc2[nH]c(=O)c(C(c3nnnn3Cc3ccco3)N3CCC(C)CC3)cc2c1 (stereo not given)	-3	1	i	-2	99*	i	77*
O=C1N2CCCc3cccc(c32)C12Nc1ccccc1S2 (stereo not given)	/	1	i	/	22	/	/
N#Cc1cccc(NC(=O)CNc2cc(S(=O)(=O)N3CCOCC3)ccc2N2CCCC2)c1	-1	/	i	0	/	/	/
O=C(Nc1ccc(OC(F)F)cc1)Nc1cccc(C(F)(F)F)c1	9	18	i	11	110*	i	86*
C=CC(=O)NC(C)(C)CCN1CCOCC1	3	-14	i	0	1	i	/
CC(NCC(=O)Nc1ccccc1C(=O)NC1CC1)c1ccc(S(C)(=O)=O)cc1 (stereo not given)	1	/	i	0	/	/	/
Cc1ccc(OCC(O)Cn2c(=N)n(Cc3ccccc3)c3ccccc32)cc1 (stereo not given)	-2	-9	i	1	105*	i	50
CC1CCN(S(=O)(=O)c2ccc(C(=O)Nc3sccc3C(N)=O)cc2)CC1	5	-8	i	0	97*	i	58
CC(=O)Nc1nc(C)c(-c2csc(Nc3cccc(C(C)=O)c3)n2)s1	1	/	i	2	/	i	/
CCOC(=O)C1=C(N)Oc2c(c(=O)[nH]c3ccccc23)C1c1ccccc1 (stereo not given)	0	-15	i	2	97*	i	-4
O=C(NNc1nc2ccccc2s1)Nc1ccc(Cl)c(Cl)c1	-1	4	i	-4	106*	i	-67
O=C(Nc1ccc(Cl)cc1)Nc1ccc(N2CCCC2)c(S(=O)(=O)Nc2ccccc2Cl)c1	16	-22	i	11	100*	i	73*
CCc1ccc2c(c1)C(c1ccc(N3CCOCC3)cc1)=NNC(c1ccncc1)=N2	-1	0	i	0	16	i	/
